{
  "source": "ChEMBL document CHEMBL1759993",
  "about": "“Synthesis and SAR of novel benzoxaboroles as a new class of β-lactamase inhibitors” (Bioorg Med Chem Lett, 2011)",
  "key": {"Beta-lactamase": {"molecular_target": "Beta-lactamase (Enterobacter cloacae, UniProt P05364)", "sequence (P05364 whole entry)": "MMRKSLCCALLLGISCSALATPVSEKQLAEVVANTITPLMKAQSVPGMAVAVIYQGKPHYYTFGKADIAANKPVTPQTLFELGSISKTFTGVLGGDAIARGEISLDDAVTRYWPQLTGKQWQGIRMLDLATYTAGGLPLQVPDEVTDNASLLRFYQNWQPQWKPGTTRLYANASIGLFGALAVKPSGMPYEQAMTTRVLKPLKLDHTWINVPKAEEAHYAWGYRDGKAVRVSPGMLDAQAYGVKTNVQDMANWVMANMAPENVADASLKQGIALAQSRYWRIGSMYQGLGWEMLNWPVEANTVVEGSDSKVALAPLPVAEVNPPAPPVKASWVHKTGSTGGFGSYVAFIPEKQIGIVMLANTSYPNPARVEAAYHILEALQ", "assay": "Inhibition of Enterobacter cloacae P99 beta-lactamase AmpC P99 using nitrocefin as substrate after 30 mins by spectrophotometric analysis", "outline": "(§1)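 Substrate level differed between class A and class C enzymes. Fraction inhibited was taken as the rate with inhibitor over the rate without. IC50 was read from log[inhibitor] dose–response curves.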"}, "[1]": {"assay": "Inhibition of beta-lactamase CTX-M9a using nitrocefin as substrate after 30 mins by spectrophotometric analysis", "outline": "as §1"}, "[2]": {"assay": "Inhibition of beta-lactamase TEM1 using nitrocefin as substrate after 30 mins by spectrophotometric analysis", "outline": "as §1"}, "[3]": {"assay": "Inhibition of beta-lactamase CMY-2 using nitrocefin as substrate after 30 mins by spectrophotometric analysis", "outline": "as §1"}, "[4]": {"molecular_target": "Beta-lactamase (Enterobacter cloacae) (UniProt P05364)", "sequence (P05364 21-381 limits assumed)": "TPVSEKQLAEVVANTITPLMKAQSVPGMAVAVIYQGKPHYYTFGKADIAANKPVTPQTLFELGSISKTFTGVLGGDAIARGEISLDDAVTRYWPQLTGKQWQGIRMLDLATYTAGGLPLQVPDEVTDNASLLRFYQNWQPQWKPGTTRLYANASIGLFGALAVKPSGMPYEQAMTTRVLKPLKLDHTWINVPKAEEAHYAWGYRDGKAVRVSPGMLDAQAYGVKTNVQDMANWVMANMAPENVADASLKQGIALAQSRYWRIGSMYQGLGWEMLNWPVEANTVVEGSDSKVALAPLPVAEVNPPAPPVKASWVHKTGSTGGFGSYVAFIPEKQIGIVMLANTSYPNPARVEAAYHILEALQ", "assay": "Inhibition of Enterobacter cloacae P99 beta-lactamase AmpC P99 assessed as potentiation of ceftazidime-mediated antibacterial activity at 8 ug/ml"}, "[5]": {"assay": "Inhibition of beta-lactamase CMY-2 expressed in Escherichia coli SYN2549 assessed as potentiation of ceftazidime-mediated antibacterial activity at 8 ug/ml"}},
  "note": "Activity calls are given as the source filed them. The rule behind the calls is not given here.",
  "data": [
    {"smiles": "CN(C)Cc1cccc(Oc2ccc3c(c2)B(O)OC3)c1", "values": [
      {"measurement": "Ki", "setting": "Beta-lactamase", "result": 7.72, "unit": "µM"}
    ]},
    {"smiles": "O=C(O)c1ccc(Oc2ccc3c(c2)B(O)OC3)cc1", "values": [
      {"measurement": "Ki", "setting": "Beta-lactamase", "result": 0.02, "unit": "µM"}
    ]},
    {"smiles": "CN(C)Cc1ccc(Oc2ccc3c(c2)B(O)OC3)cc1", "values": [
      {"measurement": "Ki", "setting": "Beta-lactamase", "result": 40.6, "unit": "µM"}
    ]},
    {"smiles": "OB1OCc2ccc(Nc3ccccc3)cc21", "values": [
      {"measurement": "Ki", "setting": "[1]", "result": "> 32", "unit": "µM"},
      {"measurement": "Ki", "setting": "[2]", "result": "> 37", "unit": "µM"},
      {"measurement": "Ki", "setting": "Beta-lactamase", "result": 4.73, "unit": "µM"},
      {"measurement": "Ki", "setting": "[3]", "result": 13.8, "unit": "µM"}
    ]},
    {"smiles": "COc1cccc(Oc2ccc3c(c2)B(O)OC3)c1", "values": [
      {"measurement": "Ki", "setting": "[1]", "result": 1.1, "unit": "µM"},
      {"measurement": "Ki", "setting": "[2]", "result": 1.4, "unit": "µM"},
      {"measurement": "Ki", "setting": "Beta-lactamase", "result": 1.35, "unit": "µM"},
      {"measurement": "Ki", "setting": "[3]", "result": 2.65, "unit": "µM"}
    ]},
    {"smiles": "O=C(c1ccccc1)c1ccc2c(c1)B(O)OC2", "values": [
      {"measurement": "Ki", "setting": "[1]", "result": "> 32", "unit": "µM"},
      {"measurement": "Ki", "setting": "[2]", "result": 10.6, "unit": "µM"},
      {"measurement": "Ki", "setting": "Beta-lactamase", "result": 28.5, "unit": "µM"},
      {"measurement": "Ki", "setting": "[3]", "result": 46.9, "unit": "µM"}
    ]},
    {"smiles": "COc1ccc(Oc2ccc3c(c2)B(O)OC3)cc1", "values": [
      {"measurement": "Ki", "setting": "[1]", "result": 14.1, "unit": "µM"},
      {"measurement": "Ki", "setting": "[2]", "result": 4.34, "unit": "µM"},
      {"measurement": "Ki", "setting": "Beta-lactamase", "result": 6, "unit": "µM"},
      {"measurement": "Ki", "setting": "[3]", "result": "> 46", "unit": "µM"}
    ]},
    {"smiles": "OB1OCc2ccc(Oc3cccc(O)c3)cc21", "values": [
      {"measurement": "Ki", "setting": "[1]", "result": 0.816, "unit": "µM"},
      {"measurement": "Ki", "setting": "[3]", "result": 3.12, "unit": "µM"}
    ]},
    {"smiles": "OB1OCc2ccc(Oc3cccc(OCc4ccccc4)c3)cc21", "values": [
      {"measurement": "Ki", "setting": "[1]", "result": 8.75, "unit": "µM"},
      {"measurement": "Ki", "setting": "[2]", "result": 1.08, "unit": "µM"},
      {"measurement": "Ki", "setting": "Beta-lactamase", "result": 2.27, "unit": "µM"},
      {"measurement": "Ki", "setting": "[3]", "result": 74.5, "unit": "µM"}
    ]},
    {"smiles": "O=C(O)c1cnc(Oc2ccc3c(c2)B(O)OC3)cn1", "values": [
      {"measurement": "Ki", "setting": "[1]", "result": "> 32", "unit": "µM"},
      {"measurement": "Ki", "setting": "[2]", "result": 20.4, "unit": "µM"},
      {"measurement": "Ki", "setting": "Beta-lactamase", "result": 0.02, "unit": "µM"},
      {"measurement": "Activity", "setting": "[4]", "result": "Active"},
      {"measurement": "Activity", "setting": "[5]", "result": "Active"}
    ]},
    {"smiles": "O=C(O)c1cnc(Oc2ccc3c(c2)B(O)OC3)nc1", "values": [
      {"measurement": "Ki", "setting": "[1]", "result": "> 32", "unit": "µM"},
      {"measurement": "Ki", "setting": "[2]", "result": 14.7, "unit": "µM"},
      {"measurement": "Ki", "setting": "Beta-lactamase", "result": 0.08, "unit": "µM"},
      {"measurement": "Ki", "setting": "[3]", "result": 0.07, "unit": "µM"}
    ]},
    {"smiles": "OB1OCc2ccc(Sc3ccccc3)cc21", "values": [
      {"measurement": "Ki", "setting": "[1]", "result": "> 32", "unit": "µM"},
      {"measurement": "Ki", "setting": "[2]", "result": 1.76, "unit": "µM"},
      {"measurement": "Ki", "setting": "Beta-lactamase", "result": 9.09, "unit": "µM"},
      {"measurement": "Ki", "setting": "[3]", "result": 12.7, "unit": "µM"}
    ]},
    {"smiles": "Nc1ccc(Oc2ccc3c(c2)B(O)OC3)cc1", "values": [
      {"measurement": "Ki", "setting": "Beta-lactamase", "result": 8.73, "unit": "µM"}
    ]},
    {"smiles": "OB1OCc2ccc(Oc3ccccc3)cc21", "values": [
      {"measurement": "Ki", "setting": "[1]", "result": 1.89, "unit": "µM"},
      {"measurement": "Ki", "setting": "[2]", "result": 1.02, "unit": "µM"},
      {"measurement": "Ki", "setting": "Beta-lactamase", "result": 0.71, "unit": "µM"},
      {"measurement": "Ki", "setting": "[3]", "result": 1.51, "unit": "µM"}
    ]},
    {"smiles": "Nc1cccc(Oc2ccc3c(c2)B(O)OC3)c1", "values": [
      {"measurement": "Ki", "setting": "[1]", "result": 0.69, "unit": "µM"},
      {"measurement": "Ki", "setting": "[2]", "result": 1.01, "unit": "µM"},
      {"measurement": "Ki", "setting": "Beta-lactamase", "result": 2.75, "unit": "µM"},
      {"measurement": "Ki", "setting": "[3]", "result": 6.09, "unit": "µM"}
    ]},
    {"smiles": "O=C(ONc1ccccc1)c1ccc2c(c1)B(O)OC2", "values": [
      {"measurement": "Ki", "setting": "[1]", "result": "> 32", "unit": "µM"},
      {"measurement": "Ki", "setting": "[2]", "result": "> 37", "unit": "µM"},
      {"measurement": "Ki", "setting": "Beta-lactamase", "result": 16, "unit": "µM"},
      {"measurement": "Ki", "setting": "[3]", "result": 13.8, "unit": "µM"}
    ]},
    {"smiles": "O=S(=O)(c1ccccc1)c1ccc2c(c1)B(O)OC2", "values": [
      {"measurement": "Ki", "setting": "[1]", "result": "> 32", "unit": "µM"},
      {"measurement": "Ki", "setting": "[2]", "result": 11.2, "unit": "µM"},
      {"measurement": "Ki", "setting": "Beta-lactamase", "result": 63.2, "unit": "µM"},
      {"measurement": "Ki", "setting": "[3]", "result": 108, "unit": "µM"}
    ]},
    {"smiles": "CCOC(=O)c1ccc(Oc2ccc3c(c2)B(O)OC3)cc1", "values": [
      {"measurement": "Ki", "setting": "[1]", "result": "> 32", "unit": "µM"},
      {"measurement": "Ki", "setting": "[2]", "result": 3.11, "unit": "µM"},
      {"measurement": "Ki", "setting": "Beta-lactamase", "result": 5.55, "unit": "µM"}
    ]},
    {"smiles": "[O-][S+](c1ccccc1)c1ccc2c(c1)B(O)OC2", "note": "(stereo unspecified)", "values": [
      {"measurement": "Ki", "setting": "[1]", "result": "> 32", "unit": "µM"},
      {"measurement": "Ki", "setting": "[2]", "result": 4.87, "unit": "µM"},
      {"measurement": "Ki", "setting": "Beta-lactamase", "result": 58, "unit": "µM"},
      {"measurement": "Ki", "setting": "[3]", "result": 59.3, "unit": "µM"}
    ]},
    {"smiles": "OB1OCc2ccc(Cc3ccccc3)cc21", "values": [
      {"measurement": "Ki", "setting": "[1]", "result": "> 32", "unit": "µM"},
      {"measurement": "Ki", "setting": "[2]", "result": "> 37", "unit": "µM"},
      {"measurement": "Ki", "setting": "Beta-lactamase", "result": 19.8, "unit": "µM"},
      {"measurement": "Ki", "setting": "[3]", "result": 25.6, "unit": "µM"}
    ]},
    {"smiles": "OB1OCc2ccc(C(O)c3ccccc3)cc21", "note": "(stereo unspecified)", "values": [
      {"measurement": "Ki", "setting": "[1]", "result": "> 32", "unit": "µM"},
      {"measurement": "Ki", "setting": "[2]", "result": "> 37", "unit": "µM"},
      {"measurement": "Ki", "setting": "Beta-lactamase", "result": 7.28, "unit": "µM"},
      {"measurement": "Ki", "setting": "[3]", "result": 8.42, "unit": "µM"}
    ]},
    {"smiles": "NCc1cccc(Oc2ccc3c(c2)B(O)OC3)c1", "values": [
      {"measurement": "Ki", "setting": "Beta-lactamase", "result": 3.33, "unit": "µM"}
    ]},
    {"smiles": "O=C(O)c1cccc(Oc2ccc3c(c2)B(O)OC3)c1", "values": [
      {"measurement": "Ki", "setting": "Beta-lactamase", "result": 1.44, "unit": "µM"}
    ]},
    {"smiles": "O=C(Nc1ccc2c(c1)B(O)OC2)c1ccccc1", "values": [
      {"measurement": "Ki", "setting": "[1]", "result": "> 32", "unit": "µM"},
      {"measurement": "Ki", "setting": "[2]", "result": "> 37", "unit": "µM"},
      {"measurement": "Ki", "setting": "Beta-lactamase", "result": 46.6, "unit": "µM"},
      {"measurement": "Ki", "setting": "[3]", "result": "> 138", "unit": "µM"}
    ]},
    {"smiles": "OCc1cccc(Oc2ccc3c(c2)B(O)OC3)c1", "values": [
      {"measurement": "Ki", "setting": "[1]", "result": 1.92, "unit": "µM"},
      {"measurement": "Ki", "setting": "[2]", "result": 1.36, "unit": "µM"},
      {"measurement": "Ki", "setting": "Beta-lactamase", "result": 8.4, "unit": "µM"},
      {"measurement": "Ki", "setting": "[3]", "result": 8.43, "unit": "µM"}
    ]},
    {"smiles": "NCc1ccc(Oc2ccc3c(c2)B(O)OC3)cc1", "values": [
      {"measurement": "Ki", "setting": "Beta-lactamase", "result": 13.3, "unit": "µM"}
    ]}
  ]
}
